Legend:
Settings in all cases: in vivo
[1] = Drug excretion in mouse B16-F0 cells bearing C57BL/6 mouse urine at 0.74 to 0.92 MBq, iv after 72 hrs; format: ADME, organism-based
In short: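 Urine was collected from two B16-F0 tumour-bearing C57BL6 mice for up to 72 h after iv tail-vein injection of the [¹²⁵I]-labelled compound (0.1 µmol). Samples were counted to give cumulative urinary excretion as %ID.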

[2] = Biodistribution in tumor of C57BL/6 mouse bearing mouse B16-F0 cells at 0.74 to 0.92 MBq, iv after 1 hr; format: ADME, organism-based, Neoplasm
In short: (§1)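 [¹²⁵I]-labelled compound given iv by tail vein (0.1 µmol per mouse) to male C57BL6 mice bearing s.c. B16-F0 flank tumours (5 × 10⁵ cells in PBS). Two mice per time point were killed by CO₂, frozen in liquid nitrogen and cut into 40 µm cryosections, eight slices per mouse. Slice radioactivity was read on a multiwire proportional counter, converted to kBq/g and reported as %ID/g.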

[3] = Biodistribution in tumor of C57BL/6 mouse bearing mouse B16-F0 cells at 0.74 to 0.92 MBq, iv after 3 hrs; format: ADME, organism-based, Neoplasm; in short: as §1
[4] = Biodistribution in tumor of C57BL/6 mouse bearing mouse B16-F0 cells at 0.74 to 0.92 MBq, iv after 6 hrs; format: ADME, organism-based, Neoplasm; in short: as §1
[5] = Biodistribution in tumor of C57BL/6 mouse bearing mouse B16-F0 cells at 0.74 to 0.92 MBq, iv after 24 hrs; format: ADME, organism-based, Neoplasm; in short: as §1
[6] = Ratio of drug level in tumor to liver of C57BL/6 mouse bearing mouse B16-F0 cells at 0.74 to 0.92 MBq, iv after 1 hr; format: ADME, organism-based
In short: (§2)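 Tumour and organ radioactive concentrations came from whole-body cryosection counting (40 µm slices, eight per mouse, two mice per time) after tail-vein injection of the [¹²⁵I]-labelled compound (0.1 µmol) into male C57BL6 mice bearing s.c. B16-F0 melanoma. Each value is the ratio of the tumour concentration to the organ concentration.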

[7] = Ratio of drug level in tumor to liver of C57BL/6 mouse bearing mouse B16-F0 cells at 0.74 to 0.92 MBq, iv after 24 hrs; format: ADME, organism-based; in short: as §2
[8] = Ratio of drug level in tumor to lung of C57BL/6 mouse bearing mouse B16-F0 cells at 0.74 to 0.92 MBq, iv after 1 hr; format: ADME, organism-based; in short: as §2
[9] = Ratio of drug level in tumor to brain of C57BL/6 mouse bearing mouse B16-F0 cells at 0.74 to 0.92 MBq, iv after 1 hr; format: ADME, organism-based; in short: as §2
[10] = Ratio of drug level in tumor to brain of C57BL/6 mouse bearing mouse B16-F0 cells at 0.74 to 0.92 MBq, iv after 3 hrs; format: ADME, organism-based; in short: as §2
Brain = test: Biodistribution in brain of C57BL/6 mouse bearing mouse B16-F0 cells at 0.74 to 0.92 MBq, iv after 1 hr; format: ADME, organism-based
In short: (§3)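 Male C57BL6 mice with s.c. left-flank B16-F0 melanoma (5 × 10⁵ cells in PBS). Two mice per time point frozen in liquid nitrogen after CO₂ sacrifice. Eight 40 µm whole-body cryosections per mouse read by multiwire proportional counter. cpm/mm² converted to kBq/g and expressed as %ID/g.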

[11] = Biodistribution in intestinal content of C57BL/6 mouse bearing mouse B16-F0 cells at 0.74 to 0.92 MBq, iv after 1 hr; format: ADME, organism-based; in short: as §3
[12] = Biodistribution in intestinal content of C57BL/6 mouse bearing mouse B16-F0 cells at 0.74 to 0.92 MBq, iv after 3 hrs; format: ADME, organism-based; in short: as §3
[13] = Biodistribution in intestinal content of C57BL/6 mouse bearing mouse B16-F0 cells at 0.74 to 0.92 MBq, iv after 24 hrs; format: ADME, organism-based; in short: as §3
[14] = Biodistribution in Stomach content of C57BL/6 mouse bearing mouse B16-F0 cells at 0.74 to 0.92 MBq, iv after 3 hrs; format: ADME, organism-based; in short: as §3
[15] = Biodistribution in Stomach content of C57BL/6 mouse bearing mouse B16-F0 cells at 0.74 to 0.92 MBq, iv after 6 hrs; format: ADME, organism-based; in short: as §3
Liver [16] = test: Biodistribution in liver of C57BL/6 mouse bearing mouse B16-F0 cells at 0.74 to 0.92 MBq, iv after 1 hr; format: ADME, organism-based; in short: as §3
Liver [17] = test: Biodistribution in liver of C57BL/6 mouse bearing mouse B16-F0 cells at 0.74 to 0.92 MBq, iv after 6 hrs; format: ADME, organism-based; in short: as §3
Liver [18] = test: Biodistribution in liver of C57BL/6 mouse bearing mouse B16-F0 cells at 0.74 to 0.92 MBq, iv after 24 hrs; format: ADME, organism-based; in short: as §3
Muscle tissue = test: Biodistribution in muscle of C57BL/6 mouse bearing mouse B16-F0 cells at 0.74 to 0.92 MBq, iv after 3 hrs; format: ADME, organism-based; in short: as §3
Pancreas = test: Biodistribution in pancreas of C57BL/6 mouse bearing mouse B16-F0 cells at 0.74 to 0.92 MBq, iv after 1 hr; format: ADME, organism-based; in short: as §3
Lung = test: Biodistribution in lung of C57BL/6 mouse bearing mouse B16-F0 cells at 0.74 to 0.92 MBq, iv after 3 hrs; format: ADME, organism-based; in short: as §3
Spleen [19] = test: Biodistribution in spleen of C57BL/6 mouse bearing mouse B16-F0 cells at 0.74 to 0.92 MBq, iv after 1 hr; format: ADME, organism-based; in short: as §1
Spleen [20] = test: Biodistribution in spleen of C57BL/6 mouse bearing mouse B16-F0 cells at 0.74 to 0.92 MBq, iv after 3 hrs; format: ADME, organism-based; in short: as §1
Spleen [21] = test: Biodistribution in spleen of C57BL/6 mouse bearing mouse B16-F0 cells at 0.74 to 0.92 MBq, iv after 6 hrs; format: ADME, organism-based; in short: as §1
Kidney [22] = test: Biodistribution in kidney of C57BL/6 mouse bearing mouse B16-F0 cells at 0.74 to 0.92 MBq, iv after 1 hr; format: ADME, organism-based; in short: as §3
Kidney [23] = test: Biodistribution in kidney of C57BL/6 mouse bearing mouse B16-F0 cells at 0.74 to 0.92 MBq, iv after 6 hrs; format: ADME, organism-based; in short: as §3
Blood [24] = test: Biodistribution in blood of C57BL/6 mouse bearing mouse B16-F0 cells at 0.74 to 0.92 MBq, iv after 1 hr; format: ADME, organism-based; in short: as §3
Blood [25] = test: Biodistribution in blood of C57BL/6 mouse bearing mouse B16-F0 cells at 0.74 to 0.92 MBq, iv after 6 hrs; format: ADME, organism-based; in short: as §3
[26] = Biodistribution in uvea of C57BL/6 mouse bearing mouse B16-F0 cells at 0.74 to 0.92 MBq, iv after 1 hr; format: ADME, organism-based, Uveal tract; in short: as §1
[27] = Biodistribution in uvea of C57BL/6 mouse bearing mouse B16-F0 cells at 0.74 to 0.92 MBq, iv after 3 hrs; format: ADME, organism-based, Uveal tract; in short: as §1
[28] = Biodistribution in uvea of C57BL/6 mouse bearing mouse B16-F0 cells at 0.74 to 0.92 MBq, iv after 72 hrs; format: ADME, organism-based, Uveal tract; in short: as §1
Thyroid gland [29] = test: Biodistribution in thyroid of C57BL/6 mouse bearing mouse B16-F0 cells at 0.74 to 0.92 MBq, iv after 3 hrs; format: ADME, organism-based; in short: as §1
Thyroid gland [30] = test: Biodistribution in thyroid of C57BL/6 mouse bearing mouse B16-F0 cells at 0.74 to 0.92 MBq, iv after 6 hrs; format: ADME, organism-based; in short: as §1

SMILES	Activity [1] [%]	Drug uptake [2] [% ID/g]	Drug uptake [3] [% ID/g]	Drug uptake [4] [% ID/g]	Drug uptake [5] [% ID/g]	Ratio [6]	Ratio [7]	Ratio [8]	Ratio [9]	Ratio [10]	Drug uptake (Brain) [% ID/g]	Drug uptake [11] [% ID/g]	Drug uptake [12] [% ID/g]	Drug uptake [14] [% ID/g]	Drug uptake [15] [% ID/g]	Drug uptake (Liver [16]) [% ID/g]	Drug uptake (Liver [17]) [% ID/g]	Drug uptake (Liver [18]) [% ID/g]	Drug uptake (Muscle tissue) [% ID/g]	Drug uptake (Lung) [% ID/g]	also measured
CCN(CC)CCNC(=O)c1cc2cc([125I])ccc2[nH]1.Cl	21.5	8.3	10.2	9.8	8.2	0.7	5.07	0.58	1.69	3.91	4.84	76.74	112.56	18.52	21.84	11.86	3.63	1.61	0.49	3.46	Drug uptake [13]: 3.31 % ID/g; Drug uptake (Pancreas): 7.15 % ID/g; Drug uptake (Spleen [19]): 8.09 % ID/g; Drug uptake (Spleen [20]): 2.79 % ID/g; Drug uptake (Spleen [21]): 1.68 % ID/g; Drug uptake (Kidney [22]): 4.19 % ID/g; Drug uptake (Kidney [23]): 2.5 % ID/g; Drug uptake (Blood [24]): 1.6 % ID/g; Drug uptake (Blood [25]): 0.67 % ID/g; Drug uptake [26]: 11.7 % ID/g; Drug uptake [27]: 12.78 % ID/g; Drug uptake [28]: 5.86 % ID/g
CCN(CC)CCNC(=O)c1cnc2cc([125I])ccc2n1.Cl.Cl	70.2	17	27.7	40.7	21.7	1.29	14.54	2.17	7.26	26.87	2.34	15.22	17.45	20.33	21.09	13.18	7.53	1.49	0.86	5.68	Drug uptake (Pancreas): 7.6 % ID/g; Drug uptake (Spleen [19]): 14.21 % ID/g; Drug uptake (Spleen [20]): 4.69 % ID/g; Drug uptake (Kidney [22]): 16.46 % ID/g; Drug uptake (Kidney [23]): 7.69 % ID/g; Drug uptake (Blood [24]): 3.45 % ID/g; Drug uptake (Blood [25]): 3.09 % ID/g; Drug uptake (Thyroid gland [29]): 39.76 % ID/g; Drug uptake (Thyroid gland [30]): 83.77 % ID/g; Drug uptake [26]: 33.82 % ID/g; Drug uptake [27]: 24.79 % ID/g; Drug uptake [28]: 25.26 % ID/g
CCN(CC)CCNC(=O)c1cc2cc([125I])ccc2o1.Cl	21.4	8.8	7.5	7.8	5	1.36	11.2	1.72	6	31.29	1.46	182.62	138.09	16.07	10.06	6.44	1.77	0.45	0.29	1.92	Drug uptake [13]: 2.33 % ID/g; Drug uptake (Spleen [19]): 10.68 % ID/g; Drug uptake (Spleen [21]): 11.34 % ID/g; Drug uptake (Kidney [22]): 6.5 % ID/g; Drug uptake (Kidney [23]): 1.82 % ID/g; Drug uptake (Blood [24]): 3.57 % ID/g; Drug uptake (Blood [25]): 1.28 % ID/g; Drug uptake (Thyroid gland [29]): 22.43 % ID/g; Drug uptake (Thyroid gland [30]): 40.63 % ID/g; Drug uptake [26]: 28.64 % ID/g; Drug uptake [27]: 20.11 % ID/g; Drug uptake [28]: 10.11 % ID/g

— ChEMBL document CHEMBL1150393, “Evaluation of radiolabeled (hetero)aromatic analogues of N-(2-diethylaminoethyl)-4-iodobenzamide for imaging and targeted radionuclide therapy of melanoma” (J Med Chem, 2008)
